Assay results from ChEMBL document CHEMBL1125812, “Synthesis of two cyclopentenyl-3-deazapyrimidine carbocyclic nucleosides related to cytidine and uridine” (1991).

How the values were obtained:
Format in all cases: functional
Conditions in all cases: Mus musculus
L1210 [1] = assay: Compound was evaluated for the ability to inhibit L1210 tumor cell growth a concentration of 1 uM
In short: (§1)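 L1210 cells seeded at 0.15 × 10^5 cells/mL in Fisher's medium with 10% heat-inactivated horse serum. Drug exposure was continuous for 48 h, and cell number was counted with a Coulter counter. Percent inhibition was calculated relative to untreated control cultures, which reached 4.5 × 10^5 cells/mL.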

L1210 [2] = assay: Compound was evaluated for the ability to inhibit L1210 tumor cell growth a concentration of 100 uM; in short: as §1
L1210 [3] = assay: Compound was evaluated for the ability to inhibit L1210 tumor cell growth a concentration of 10 uM; in short: as §1
L1210 [4] = assay: Compound was evaluated for the ability to inhibit L1210 tumor cell growth a concentration of 1000 uM; in short: as §1

## Nc1ccn([C@@H]2C=C(CO)[C@@H](O)[C@H]2O)c(=O)n1
L1210 [1]
  inhibition at 1 µM: 93%
L1210 [2]
  inhibition at 100 µM: 93%
L1210 [3]
  inhibition at 10 µM: 93%

## Nc1ccn([C@@H]2C=C(CO)[C@@H](O)[C@H]2O)c(=O)c1
L1210 [4]
  inhibition at 1000 µM: 15%
L1210 [1]
  inhibition at 1 µM: 0%
L1210 [2]
  inhibition at 100 µM: 0%
L1210 [3]
  inhibition at 10 µM: 0%

## O=c1cc(O)ccn1[C@@H]1C=C(CO)[C@@H](O)[C@H]1O
L1210 [4]
  inhibition at 1000 µM: 75%
L1210 [1]
  inhibition at 1 µM: 8%
L1210 [2]
  inhibition at 100 µM: 66%
L1210 [3]
  inhibition at 10 µM: 45%
